Measured values from ChEMBL document CHEMBL1123566, “Synthesis and cardiac electrophysiological activity of 2- and 3-[(substituted phenyl)alkyl]quinuclidines. Structure-activity relationships” (1987).
Values joined by “and” are separate entries in the source; they are usually repeats but may differ in a detail not shown here. Equal entries are not always repeated.

How the values were obtained:
Canis familiaris [1] = species on record: Canis familiaris; test: In vitro electrophysiological evaluation in canine cardiac Purkinje fibres reported as % change for action potential duration at 10 uM at 1-100 uM concentration range; type: functional, Canis lupus familiaris, Purkinje fiber
Procedure, shortened: (§1)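 Canine cardiac Purkinje fibres, intracellular microelectrode recording, paced at a basic cycle length of 1 s. APD95 and Vmax read simultaneously. Compound: 10 mM stock in deionized water, diluted into Tyrode's solution, tested over the stated concentration range. Each fibre used once as its own control. Result is % change from control, given at 10 µM or as the maximum with its concentration. M = <10% decrease or an increase in Vmax.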

Canis familiaris [2] = species on record: Canis familiaris; test: In vitro electrophysiological evaluation in canine cardiac occurred is 100 uM.; type: functional; conditions: Canis lupus familiaris; Heart
Canis familiaris [3] = species on record: Canis familiaris; test: In vitro electrophysiological evaluation in canine cardiac Purkinje fibres reported as maximum percent change Vmax concentration range of 1-100 uM; Minimal (<10% decrease or increase in V max).; type: functional; conditions: Canis lupus familiaris; Purkinje fiber; procedure, shortened: as §1
Canis familiaris [4] = species on record: Canis familiaris; test: In vitro electrophysiological evaluation in canine cardiac Purkinje fibres reported as % change for action potential duration at a concentration of 10 uM; type: functional, Canis lupus familiaris, Purkinje fiber; procedure, shortened: as §1
Canis familiaris [5] = species on record: Canis familiaris; test: In vitro electrophysiological evaluation in canine cardiac ventricular muscle reported as % change for conduction time(CT) at 10 uM at 0.1-100 uM concentration range; Minimal (<10% decrease or increase in CT).; type: functional, Canis lupus familiaris, Muscle tissue
Canis familiaris [6] = species on record: Canis familiaris; test: In vitro electrophysiological evaluation in canine cardiac ventricular muscle reported as maximum % change for conduction time(CT) at […] concentration range; Minimal (<10% decrease or increase in CT).; type: functional, Canis lupus familiaris, Muscle tissue
Procedure, shortened: (§2)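 Canine right ventricle and papillary muscle strips in oxygenated Tyrode's solution, fitted with stimulating and recording electrodes. The extra-stimulus conduction-interval method was adapted for in vitro use. FRP and CT were read from a conduction-interval curve before and after various compound concentrations, and expressed as percent change from control. Compounds were taken from 10 mM deionized-water stock into Tyrode's. Each strip was used once as its own control.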

Canis familiaris [7] = species on record: Canis familiaris; test: In vitro electrophysiological evaluation in canine cardiac Purkinje fibres reported as percent change Vmax at 10 uM at concentration range of 1-100 uM; Minimal (<10% decrease or increase in V max).; type: functional; conditions: Canis lupus familiaris, Purkinje fiber; procedure, shortened: as §1
Canis familiaris [8] = species on record: Canis familiaris; test: In vitro electrophysiological evaluation in canine cardiac ventricular muscle reported as % change for the functional refractory period (FRP) at 10 uM at concentration range of 0.1-100 uM; design: species or system Canis lupus familiaris, Muscle tissue; procedure, shortened: as §2
Canis familiaris [9] = species on record: Canis familiaris; test: In vitro electrophysiological evaluation in canine cardiac ventricular muscle reported as maximum % change for functional refractory period (FRP) at 0.1-100 uM concentration range; concentration at which it occurred is 100 uM.; design: species or system Canis lupus familiaris, Muscle tissue; procedure, shortened: as §2
Canis familiaris [10] = species on record: Canis familiaris; test: In vitro electrophysiological activity in canine cardiac occurred is 100 uM.; type: functional, Canis lupus familiaris, Heart

CCOC(=O)C(CC1C(=O)C2CCN1CC2)C(=O)c1ccc(Cl)c([N+](=O)[O-])c1.Cl (stereo not given)
APD95 (Canis familiaris [1]): -2% | Vmax (Canis familiaris [2]): -12% | Vmax (Canis familiaris [3]): < 10% | APD95 (Canis familiaris [4]): 0% | CT (Canis familiaris [5]): <10% | CT (Canis familiaris [6]): <10% | Vmax (Canis familiaris [7]): < 10% | FRP (Canis familiaris [8]): 17% | FRP (Canis familiaris [9]): 20% | APD95 (Canis familiaris [10]): -2% and -7%
